Data as given in ChEMBL document CHEMBL3102728, “Leonurusoleanolides E-J, minor spirocyclic triterpenoids from Leonurus japonicus fruits” (J Nat Prod, 2014).

Legend:
Assay type in all cases: functional, cell-based
Jurkat = assay: Cytotoxicity against human Jurkat cells after 72 hrs by CellTitre-Glo luminescent cell viability assay
Outline: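 Jurkat grown in RPMI-1640 with 10% FBS and penicillin/streptomycin at 37 °C, 5% CO2. Cells seeded at 1000 per well, then given serially diluted compounds, with staurosporine as the positive control. Incubated 72 h in the dark, away from bright light. Viability read by CellTiter-Glo luminescence. IC50 obtained by regression of % viable cells against log concentration, 10 concentrations, triplicate experiments.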

Huh-7 = assay: Cytotoxicity against human HuH7 cells after 72 hrs by CellTitre-Glo luminescent cell viability assay; conditions: Huh-7, 72 h
MCF7 = assay: Cytotoxicity against human MCF7 cells after 72 hrs by CellTitre-Glo luminescent cell viability assay; conditions: MCF7, 72 h
[1] = Cytotoxicity against human KE-97 cells after 72 hrs by CellTitre-Glo luminescent cell viability assay; conditions: KE-97, 72 h
[2] = Cytotoxicity against human BGC823 cells after 72 hrs by CellTitre-Glo luminescent cell viability assay; conditions: BGC-823, 72 h

Row | SMILES | IC50 (Jurkat) | IC50 (Huh-7) | IC50 (MCF7) | IC50 [1] | IC50 [2]
1 | CN[C@@H]1C[C@H]2O[C@@](C)([C@@H]1OC)n1c3ccccc3c3c4c(c5c6ccccc6n2c5c31)C(=O)NC4 [STAUROSPORINE] | 0.14 µM |  |  |  | 
2 | CC1(C)CC[C@]2(CC[C@]3(C)C(=CC[C@@H]4[C@@]5(C)C[C@@H](O)[C@H](O)[C@@](C)(CO)[C@@H]5CC[C@]43C)[C@H]2O)C1 | > 10 µM | > 10 µM | 8.5 µM | > 10 µM | > 10 µM
3 | COc1cc(/C=C\C(=O)O[C@H]2[C@H](O)C[C@@]3(C)[C@@H](CC[C@]4(C)[C@@H]3CC=C3[C@@H](O)[C@@]5(CCC(C)(C)C5)CC[C@]34C)[C@]2(C)CO)ccc1O | > 10 µM | > 10 µM | > 10 µM | > 10 µM | > 10 µM
4 | CC1(C)CC[C@@]2(CC[C@]3(C)C(=CC[C@@H]4[C@@]5(C)C[C@@H](O)[C@H](O)[C@@](C)(COC(=O)/C=C/c6ccc(O)c(O)c6)[C@@H]5CC[C@]43C)[C@H]2O)C1 (relative stereo) | 9.7 µM | 9.7 µM | 4.3 µM | > 10 µM | > 10 µM
5 | CC1(C)CC[C@]2(CC[C@]3(C)C(=CC[C@@H]4[C@@]5(C)C[C@@H](O)[C@H](OC(=O)/C=C\c6ccc(O)cc6)[C@@](C)(CO)[C@@H]5CC[C@]43C)[C@H]2O)C1 | > 10 µM | > 10 µM | > 10 µM | > 10 µM | > 10 µM
6 | CC1(C)CC[C@@]2(CC[C@]3(C)C(=CC[C@@H]4[C@@]5(C)C[C@@H](O)[C@H](O)[C@@](C)(COC(=O)/C=C\c6ccc(O)cc6)[C@@H]5CC[C@]43C)[C@H]2O)C1 (relative stereo) | > 10 µM | > 10 µM | > 10 µM | > 10 µM | > 10 µM
7 | COc1cc(/C=C/C(=O)OC[C@@]2(C)[C@@H]3CC[C@]4(C)[C@H](CC=C5[C@@H](O)[C@]6(CCC(C)(C)C6)CC[C@]54C)[C@@]3(C)C[C@@H](O)[C@@H]2O)ccc1O | > 10 µM | > 10 µM | > 10 µM | > 10 µM | > 10 µM
8 | COc1cc(/C=C\C(=O)OC[C@@]2(C)[C@@H]3CC[C@]4(C)[C@H](CC=C5[C@@H](O)[C@]6(CCC(C)(C)C6)CC[C@]54C)[C@@]3(C)C[C@@H](O)[C@@H]2O)ccc1O (relative stereo) | > 10 µM | > 10 µM | > 10 µM | > 10 µM | > 10 µM
9 | CC1(C)CC[C@@]2(CC[C@]3(C)C(=CC[C@@H]4[C@@]5(C)C[C@@H](O)[C@H](O)[C@@](C)(COC(=O)/C=C/c6ccc(O)cc6)[C@@H]5CC[C@]43C)[C@H]2O)C1 | > 10 µM | > 10 µM | > 10 µM | > 10 µM | > 10 µM
10 | CC1(C)CC[C@]2(CC[C@]3(C)C(=CC[C@@H]4[C@@]5(C)C[C@@H](O)[C@H](OC(=O)/C=C/c6ccc(O)cc6)[C@@](C)(CO)[C@@H]5CC[C@]43C)[C@H]2O)C1 | > 10 µM | > 10 µM | > 10 µM | > 10 µM | > 10 µM
11 | CC1(C)CC[C@@]2(CC[C@]3(C)C(=CC[C@@H]4[C@@]5(C)C[C@@H](O)[C@H](OC(=O)/C=C/c6ccc(O)c(O)c6)[C@@](C)(CO)[C@@H]5CC[C@]43C)[C@H]2O)C1 (relative stereo) | 3.9 µM | 1.9 µM | 4.6 µM | 3 µM | 7.5 µM
12 | COc1cc(/C=C/C(=O)O[C@H]2[C@H](O)C[C@@]3(C)[C@@H](CC[C@]4(C)[C@@H]3CC=C3[C@@H](O)[C@@]5(CCC(C)(C)C5)CC[C@]34C)[C@]2(C)CO)ccc1O | > 10 µM | > 10 µM | > 10 µM | > 10 µM | > 10 µM
